Active and inactive are the calls of the source. The rule behind the calls is not given here.
Key:
Plasmodium falciparum = test: Antiplasmodial activity against chloroquine and pyrimethamine-resistant Plasmodium falciparum K1 […] by reporter dye assay; type: functional, organism-based
Trypanosoma cruzi = test: Trypanocidal activity against Trypanosoma cruzi Tulahuen C4 trypomastigotes infected in mouse macrophage by reporter dye assay; type: functional, organism-based
Leishmania donovani = test: Antileishmanial activity against Leishmania donovani MHOMET-67/L82 amastigotes infected in mouse macrophage by reporter dye assay; type: functional, organism-based
[1] = tested on: Trypanosoma brucei rhodesiense; test: Trypanocidal activity against Trypanosoma brucei rhodesiense STIB 900 […] by reporter dye assay; type: functional, organism-based
Leishmania major = test: Biphasic antileishmanial activity against Leishmania major promastigotes by alamar blue fluorescent dye assay; type: functional, organism-based
[2] = Cytotoxicity against HEK293T cells after 16 hrs by alamar blue staining; type: cell-based; conditions: Homo sapiens, HEK-293T
Method in brief: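 HEK 293T cells were seeded at 3×10^4/well in DMEM with 10% newborn bovine serum, 2 mM L-glutamax and 1% penicillin-streptomycin, and left to adhere for 3 h at 37°C under 5% CO2. Medium with serial drug dilutions (500 to 0.24 μM in the added medium) was then given for 16 h. Resazurin followed for a further 24 h, read by fluorescence (ex 530/em 590 nm). IC50 values came from ≥3 independent experiments.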

L6 = test: Cytotoxicity against rat L6 cells; type: cell-based
[3] = Inhibition of Trypanosoma brucei brucei 427 P2 transporter-mediated [3H]adenosine uptake by fluid scintillation counting in presence of 100 uM inosine
[4] = tested on: Trypanosoma brucei brucei; test: Inhibition of Trypanosoma brucei brucei 427 P1 transporter-mediated [3H]adenosine uptake by fluid scintillation counting in presence of 100 uM adenine

Row | Compound | IC50 (Plasmodium falciparum) [µM] | IC50 (Trypanosoma cruzi) [µM] | IC50 (Leishmania donovani) [µM] | IC50 [1] [µM] | IC50 (Leishmania major) [µM] | IC50 [2] [µM] | IC50 (L6) [µM] | Ki [3] [µM] | inhibition [4]
1 | OC[C@H]1O[C@@H](n2cnc3c(NCc4cccc(I)c4)nc(NCCc4cnc[nH]4)nc32)[C@H](O)[C@@H]1O | > 10 | < 30 | < 30 | 42.9 | – | – | – | – | –
2 | N=C(N)c1ccc(OCCCCCOc2ccc(C(=N)N)cc2)cc1 [PENTAMIDINE] | – | – | – | – | 3.52 | – | – | – | –
3 | OC[C@H]1O[C@@H](n2cnc3c(NCc4cccc(I)c4)nc(NCCOCc4ccccc4)nc32)[C@H](O)[C@@H]1O | > 10 | < 30 | < 30 | 27 | – | – | – | – | –
4 | OC[C@H]1O[C@@H](n2cnc3c(NC4CCCCCC4)nc(NC4CCCCCC4)nc32)[C@H](O)[C@@H]1O | 4.91 | – | – | 29.8 | – | – | – | – | –
5 | OC[C@H]1O[C@@H](n2cnc3c(NC4CCCC4)nc(NC4CCCCC4)nc32)[C@H](O)[C@@H]1O | 9.05 | – | – | 0.49 | – | 228 | – | – | –
6 | OC[C@H]1O[C@@H](n2cnc3c(N4CCCCC4)nc(NC4CCCC4)nc32)[C@H](O)[C@@H]1O | > 10 | – | – | 11.2 | – | – | – | – | –
7 | OC[C@H]1O[C@@H](n2cnc3c(NCc4cccc(I)c4)nc(NCCC4CNc5ccccc54)nc32)[C@H](O)[C@@H]1O (some centres not stated) | > 10 | < 30 | < 30 | 20 | – | – | – | – | –
8 | OC[C@H]1O[C@@H](n2cnc3c(NCCC(c4ccccc4)c4ccccc4)nc(NCCC4CNc5ccccc54)nc32)[C@H](O)[C@@H]1O (some centres not stated) | 1.83 | < 30 | < 30 | 25.1 | – | – | – | – | –
9 | OC[C@H]1O[C@@H](n2cnc3c(NCCC(c4ccccc4)c4ccccc4)nc(NCCOCc4ccccc4)nc32)[C@H](O)[C@@H]1O | 3.06 | < 30 | < 30 | 27.7 | – | – | – | – | –
10 | COc1nc(NCCC(c2ccccc2)c2ccccc2)c2ncn([C@@H]3O[C@H](CO)[C@@H](O)[C@H]3O)c2n1 | > 10 | < 30 | < 30 | 36 | – | – | – | – | –
11 | OC[C@H]1O[C@@H](n2cnc3c(NC4CC4)nc(NC4CCCC4)nc32)[C@H](O)[C@@H]1O | > 10 | – | – | 1.84 | – | > 500 | – | – | –
12 | COc1nc(NCc2cccc(I)c2)c2ncn([C@@H]3O[C@H](CO)[C@@H](O)[C@H]3O)c2n1 | > 10 | < 30 | < 30 | 26.7 | – | – | – | – | –
13 | OC[C@H]1O[C@@H](n2cnc3c(NCCC(c4ccccc4)c4ccccc4)nc(NC4CCCC4)nc32)[C@H](O)[C@@H]1O | 3.28 | < 30 | < 30 | 8 | – | – | – | – | –
14 | OC[C@H]1O[C@@H](n2cnc3c(N4CCCCC4)nc(N4CCCCC4)nc32)[C@H](O)[C@@H]1O | > 10 | – | – | 87.2 | – | – | – | – | –
15 | OC[C@H]1O[C@@H](n2cnc3c(NC4CCCCC4)nc(NC4CCCC4)nc32)[C@H](O)[C@@H]1O | > 10 | – | – | 0.71 | – | > 500 | – | – | –
16 | OC[C@H]1O[C@@H](n2cnc3c(NC4CCCC4)nc(NC4CCCCCC4)nc32)[C@H](O)[C@@H]1O | 6.79 | – | – | 3.06 | – | 167 | – | – | –
17 | C[C@@H]1CC[C@H]2[C@@H](C)C(=O)O[C@@H]3O[C@@]4(C)CC[C@@H]1[C@]32OO4 [ARTEMISININ] | 0.2 | – | – | – | – | – | – | – | –
18 | OC[C@H]1O[C@@H](n2cnc3c(NC4CCCC4)nc(NCCC4CNc5ccccc54)nc32)[C@H](O)[C@@H]1O (some centres not stated) | > 10 | < 30 | < 30 | 20.8 | – | – | 48.4 | – | –
19 | CCCCNc1nc(NC2CCCC2)nc2c1ncn2[C@@H]1O[C@H](CO)[C@@H](O)[C@H]1O | > 10 | – | – | 0.64 | – | > 500 | – | 9 | inactive
20 | CCCCCNc1nc(NCCCCC)c2ncn([C@@H]3O[C@H](CO)[C@@H](O)[C@H]3O)c2n1 | > 10 | < 30 | < 30 | 6.47 | – | – | > 200 | – | –
21 | Nc1nc(N)nc(Nc2ccc([As]3SCC(CO)S3)cc2)n1 (configuration not stated) [MELARSOPROL] | – | < 30 | < 30 | 0.0056 | – | – | – | – | –
22 | CCCNc1nc(NCCc2ccccc2)c2ncn([C@@H]3O[C@H](CO)[C@@H](O)[C@H]3O)c2n1 | > 10 | < 30 | < 30 | 14.2 | – | – | > 200 | – | –
23 | OC[C@H]1O[C@@H](n2cnc3c(NC4CC4)nc(NC4CC4)nc32)[C@H](O)[C@@H]1O | > 10 | – | – | 172 | – | – | – | – | –

— ChEMBL document CHEMBL1137633, “2,N6-disubstituted adenosine analogs with antitrypanosomal and antimalarial activities” (Antimicrob Agents Chemother, 2007)
